Results from different studies.
Lines come from different studies, so protocols differ.
Cell line: UACC-257
Read-out: cell growth or viability

Structure (SMILES) | assay | conditions | measurement | value
NC(=O)c1cc(Cl)ccc1NC(=O)COc1ccccc1 | – | – | GI50 | > 100 µM
COc1ccc(-c2ccc(-c3ccc(C(=N)N)nc3)s2)cc1Cl | SRB | – | GI50 | 1.88 µM
COc1ccc(C(=O)/C=C/c2cccc(Cl)c2Cl)cc1S(N)(=O)=O | SRB | 10 µM | inhibition | 65%
O=C1NCCc2[nH]c(-c3ccncc3)cc21 | – | – | IC50 | > 10 µM
O=C1Nc2ccccc2C1=NNc1nnc2n1N=C(c1ccccc1)CS2 | SRB | 10 µM | inhibition | 11%
O=C1NC(=NCc2cccs2)S/C1=C\c1ccc2ncccc2c1 | – | – | IC50 | > 10 µM
COc1cc(-c2ccc(-c3ccc(C(=N)N)nc3)s2)cc(OC)c1OC | SRB | – | GI50 | 2.15 µM
COc1ccc(C2=Nn3c(NN=C4C(=O)Nc5ccc(Cl)cc54)nnc3SC2)cc1 | SRB | 10 µM | inhibition | 27%
COc1ccc(C(=O)/C=C/c2cc3c(cc2Br)OCO3)cc1S(N)(=O)=O | SRB | 10 µM | inhibition | 36%
